# From ChEMBL document CHEMBL1649446, “Comparative antipneumococcal activities of sulopenem and other drugs” (2009)
# Tests used:
# Assay type in all cases: functional
# Streptococcus pneumoniae [1] = test: Antimicrobial activity against Streptococcus pneumoniae isolate 24 by agar dilution method
# Streptococcus pneumoniae [2] = test: Antimicrobial activity against Streptococcus pneumoniae isolate 3282 by agar dilution method
# Streptococcus pneumoniae [3] = test: Antimicrobial activity against Streptococcus pneumoniae isolate 1384 by agar dilution method
# Outline: (§1)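 Agar dilution MIC on Mueller-Hinton agar with 5% sheep blood, inocula 10^4 CFU/spot; amoxicillin-clavulanate combined 1:2; S. pneumoniae ATCC 49619 quality control each run.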
# Streptococcus pneumoniae [4] = test: Antimicrobial activity against Streptococcus pneumoniae isolate 3412 by agar dilution method; outline: as §1
# Streptococcus pneumoniae [5] = test: Antimicrobial activity against Streptococcus pneumoniae isolate 3455 by agar dilution method
# Streptococcus pneumoniae [6] = test: Antimicrobial activity against Streptococcus pneumoniae 7 by time-kill analysis
# Outline: (§2)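 Time-kill in cation-adjusted Mueller-Hinton broth with 5% lysed horse blood; inocula 5 × 105 to 5 × 10^6 CFU/ml; drugs at MIC, 2× and 4× MIC; 35°C shaking water bath; viable counts at 0, 3, 6, 12, 24 h. Bactericidal = ≥3 log10 CFU/ml (99.9%) drop from original inoculum; 90%/99%/99.9% killing scored per strain.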
# Streptococcus pneumoniae [7] = test: Antimicrobial activity against Streptococcus pneumoniae isolate 37 by agar dilution method; outline: as §1
# Streptococcus pneumoniae [8] = test: Antimicrobial activity against Streptococcus pneumoniae isolate 1424 by agar dilution method; outline: as §1
# Streptococcus pneumoniae [9] = test: Antimicrobial activity against Streptococcus pneumoniae isolate 1055 by agar dilution method
# Streptococcus pneumoniae [10] = test: Antimicrobial activity against Streptococcus pneumoniae isolate 4747 by agar dilution method; outline: as §1
# Streptococcus pneumoniae [11] = test: Antimicrobial activity against Streptococcus pneumoniae isolate 1147 by agar dilution method; outline: as §1
# Streptococcus pneumoniae [12] = test: Antimicrobial activity against Streptococcus pneumoniae 2 by time-kill analysis; outline: as §2
# Streptococcus pneumoniae [13] = test: Antimicrobial activity against Streptococcus pneumoniae isolate 3263 by agar dilution method
# Streptococcus pneumoniae [14] = test: Antimicrobial activity against Streptococcus pneumoniae 9 by time-kill analysis
# Outline: as §2, with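 “12 and” for “12,”, “if” for “=”, “reduction” for “drop”, “90% and 99%” for “90%/99%/99.9%”, “also scored.” for “scored per strain.”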
# Streptococcus pneumoniae [15] = test: Antimicrobial activity against Streptococcus pneumoniae isolate 3458 by agar dilution method
# Streptococcus pneumoniae [16] = test: Antimicrobial activity against Streptococcus pneumoniae isolate 1397 by agar dilution method; outline: as §1
# Streptococcus pneumoniae [17] = test: Antimicrobial activity against Streptococcus pneumoniae 19A by agar dilution method; outline: as §1
# Streptococcus pneumoniae [18] = test: Antimicrobial activity against Streptococcus pneumoniae 1 by time-kill analysis
# Outline: as §2, with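 “12 and” for “12,”, “if” for “=”, “reduction” for “drop”, “90% and 99%” for “90%/99%/99.9%”, “also scored.” for “scored per strain.”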
# Streptococcus pneumoniae [19] = test: Antimicrobial activity against Streptococcus pneumoniae 6 by time-kill analysis; outline: as §2
# Streptococcus pneumoniae [20] = test: Antimicrobial activity against Streptococcus pneumoniae isolate 33 by agar dilution method; outline: as §1
# Streptococcus pneumoniae [21] = test: Antimicrobial activity against Streptococcus pneumoniae 8 by time-kill analysis; outline: as §2
# Streptococcus pneumoniae [22] = test: Antimicrobial activity against Streptococcus pneumoniae isolate 2880 by agar dilution method; outline: as §1
# Streptococcus pneumoniae [23] = test: Antimicrobial activity against Streptococcus pneumoniae 10 by time-kill analysis; outline: as §2
# Streptococcus pneumoniae [24] = test: Antimicrobial activity against Streptococcus pneumoniae isolate 3260 by agar dilution method
# Streptococcus pneumoniae [25] = test: Antimicrobial activity against Streptococcus pneumoniae isolate 2686 by agar dilution method; outline: as §1
# Streptococcus pneumoniae [26] = test: Antimicrobial activity against Streptococcus pneumoniae isolate 2688 by agar dilution method; outline: as §1
# Streptococcus pneumoniae [27] = test: Antimicrobial activity against Streptococcus pneumoniae isolate 3791 by agar dilution method; outline: as §1
# Streptococcus pneumoniae [28] = test: Antimicrobial activity against Streptococcus pneumoniae 3 by time-kill analysis; outline: as §2
# Streptococcus pneumoniae [29] = test: Antimicrobial activity against Streptococcus pneumoniae isolate 4755 by agar dilution method; outline: as §1
# Streptococcus pneumoniae [30] = test: Antimicrobial activity against Streptococcus pneumoniae isolate 3587 by agar dilution method
# Streptococcus pneumoniae [31] = test: Antimicrobial activity against Streptococcus pneumoniae isolate 3275 by agar dilution method; outline: as §1
# Streptococcus pneumoniae [32] = test: Antimicrobial activity against Streptococcus pneumoniae isolate 1564 by agar dilution method
# Streptococcus pneumoniae [33] = test: Antimicrobial activity against Streptococcus pneumoniae isolate 2874 by agar dilution method; outline: as §1
# Streptococcus pneumoniae [34] = test: Antimicrobial activity against penicillin-intermediate Streptococcus pneumoniae by agar dilution method
# Streptococcus pneumoniae [35] = test: Antimicrobial activity against Streptococcus pneumoniae isolate 2617 by agar dilution method; outline: as §1
# Streptococcus pneumoniae [36] = test: Antimicrobial activity against Streptococcus pneumoniae 12 by time-kill analysis; outline: as §2
# Streptococcus pneumoniae [37] = test: Antimicrobial activity against Streptococcus pneumoniae isolate 1394 by agar dilution method
# Streptococcus pneumoniae [38] = test: Antimicrobial activity against penicillin-susceptible Streptococcus pneumoniae by agar dilution method
# Streptococcus pneumoniae [39] = test: Antimicrobial activity against Streptococcus pneumoniae isolate 3346 by agar dilution method
# Streptococcus pneumoniae [40] = test: Antimicrobial activity against Streptococcus pneumoniae 4 by time-kill analysis; outline: as §2
# Streptococcus pneumoniae [41] = test: Antimicrobial activity against Streptococcus pneumoniae isolate 3681 by agar dilution method; outline: as §1
# Streptococcus pneumoniae [42] = test: Antimicrobial activity against Streptococcus pneumoniae isolate 1146 by agar dilution method; outline: as §1
# Streptococcus pneumoniae [43] = test: Antimicrobial activity against Streptococcus pneumoniae 5 by time-kill analysis
# Outline: as §2, with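 “12 and” for “12,”, “if” for “=”, “reduction” for “drop”, “90% and 99%” for “90%/99%/99.9%”, “also scored.” for “scored per strain.”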
# Streptococcus pneumoniae [44] = test: Antimicrobial activity against penicillin-resistant Streptococcus pneumoniae by agar dilution method; outline: as §1
# Streptococcus pneumoniae [45] = test: Antimicrobial activity against Streptococcus pneumoniae isolate 3374 by agar dilution method; outline: as §1
# Streptococcus pneumoniae [46] = test: Antimicrobial activity against Streptococcus pneumoniae isolate 3481 by agar dilution method; outline: as §1
# Streptococcus pneumoniae [47] = test: Antimicrobial activity against Streptococcus pneumoniae 11 by time-kill analysis; outline: as §2
compound,measurement,setting,value
CO/N=C(\C(=O)N[C@@H]1C(=O)N2C(C(=O)O)=C(COC(N)=O)CS[C@H]12)c1ccco1 [CEFUROXIME],MIC,Streptococcus pneumoniae [1],2 µg/mL
same,MIC,Streptococcus pneumoniae [2],4 µg/mL
same,MIC,Streptococcus pneumoniae [3],4 µg/mL
same,MIC,Streptococcus pneumoniae [4],4 µg/mL
same,MIC,Streptococcus pneumoniae [5],4 µg/mL
same,MIC,Streptococcus pneumoniae [6],4 µg/mL
same,MIC,Streptococcus pneumoniae [7],4 µg/mL
same,MIC,Streptococcus pneumoniae [8],16 µg/mL
same,MIC,Streptococcus pneumoniae [9],4 µg/mL
same,MIC,Streptococcus pneumoniae [10],8 µg/mL
same,MIC,Streptococcus pneumoniae [11],8 µg/mL
same,MIC,Streptococcus pneumoniae [12],0.016 µg/mL
same,MIC,Streptococcus pneumoniae [13],4 µg/mL
same,MIC,Streptococcus pneumoniae [14],0.25 µg/mL
same,MIC,Streptococcus pneumoniae [15],8 µg/mL
same,MIC,Streptococcus pneumoniae [16],8 µg/mL
same,MIC50,Streptococcus pneumoniae [17],8 µg/mL
same,MIC90,Streptococcus pneumoniae [17],16 µg/mL
same,MIC,Streptococcus pneumoniae [18],0.03 µg/mL
same,MIC,Streptococcus pneumoniae [19],0.5 µg/mL
same,MIC,Streptococcus pneumoniae [20],4 µg/mL
same,MIC,Streptococcus pneumoniae [21],8 µg/mL
same,MIC,Streptococcus pneumoniae [22],4 µg/mL
same,MIC,Streptococcus pneumoniae [23],0.25 µg/mL
same,MIC,Streptococcus pneumoniae [24],4 µg/mL
same,MIC,Streptococcus pneumoniae [25],16 µg/mL
same,MIC,Streptococcus pneumoniae [26],32 µg/mL
same,MIC,Streptococcus pneumoniae [27],8 µg/mL
same,MIC,Streptococcus pneumoniae [28],1 µg/mL
same,MIC,Streptococcus pneumoniae [29],8 µg/mL
same,MIC,Streptococcus pneumoniae [30],8 µg/mL
same,MIC,Streptococcus pneumoniae [31],2 µg/mL
same,MIC,Streptococcus pneumoniae [32],64 µg/mL
same,MIC,Streptococcus pneumoniae [33],8 µg/mL
same,MIC50,Streptococcus pneumoniae [34],0.25 µg/mL
same,MIC90,Streptococcus pneumoniae [34],4 µg/mL
same,MIC,Streptococcus pneumoniae [35],4 µg/mL
same,MIC,Streptococcus pneumoniae [36],4 µg/mL
same,MIC,Streptococcus pneumoniae [37],16 µg/mL
same,MIC50,Streptococcus pneumoniae [38],0.03 µg/mL
same,MIC90,Streptococcus pneumoniae [38],0.125 µg/mL
same,MIC,Streptococcus pneumoniae [39],4 µg/mL
same,MIC,Streptococcus pneumoniae [40],16 µg/mL
same,MIC,Streptococcus pneumoniae [41],4 µg/mL
same,MIC,Streptococcus pneumoniae [42],8 µg/mL
same,MIC,Streptococcus pneumoniae [43],16 µg/mL
same,MIC50,Streptococcus pneumoniae [44],4 µg/mL
same,MIC90,Streptococcus pneumoniae [44],16 µg/mL
same,MIC,Streptococcus pneumoniae [45],8 µg/mL
same,MIC,Streptococcus pneumoniae [46],8 µg/mL
same,MIC,Streptococcus pneumoniae [47],4 µg/mL
